Measurements from ChEMBL document CHEMBL4622834, “Synthesis and antiproliferative activity of sulfonamide-based peptidomimetic calpain inhibitors” (Bioorg Med Chem, 2020).
The source made the active and inactive calls. The calls are words filed in the database; no cut-off is given here. Where a SMILES comes first, the peptide text is derived from it. The star is where a group is joined. Cbz = O=C(OCc1ccccc1)*

How the values were obtained:
[1] = biological target: T1, Calpain-1 catalytic subunit (Sus scrofa, UniProt P35750); experiment: Inhibition of mu-calpain in porcine erythrocyte using Suc-Leu-Tyr-AMC as substrate by microtiter plate assay based Dixon plot analysis
T1 sequence (P35750 whole entry): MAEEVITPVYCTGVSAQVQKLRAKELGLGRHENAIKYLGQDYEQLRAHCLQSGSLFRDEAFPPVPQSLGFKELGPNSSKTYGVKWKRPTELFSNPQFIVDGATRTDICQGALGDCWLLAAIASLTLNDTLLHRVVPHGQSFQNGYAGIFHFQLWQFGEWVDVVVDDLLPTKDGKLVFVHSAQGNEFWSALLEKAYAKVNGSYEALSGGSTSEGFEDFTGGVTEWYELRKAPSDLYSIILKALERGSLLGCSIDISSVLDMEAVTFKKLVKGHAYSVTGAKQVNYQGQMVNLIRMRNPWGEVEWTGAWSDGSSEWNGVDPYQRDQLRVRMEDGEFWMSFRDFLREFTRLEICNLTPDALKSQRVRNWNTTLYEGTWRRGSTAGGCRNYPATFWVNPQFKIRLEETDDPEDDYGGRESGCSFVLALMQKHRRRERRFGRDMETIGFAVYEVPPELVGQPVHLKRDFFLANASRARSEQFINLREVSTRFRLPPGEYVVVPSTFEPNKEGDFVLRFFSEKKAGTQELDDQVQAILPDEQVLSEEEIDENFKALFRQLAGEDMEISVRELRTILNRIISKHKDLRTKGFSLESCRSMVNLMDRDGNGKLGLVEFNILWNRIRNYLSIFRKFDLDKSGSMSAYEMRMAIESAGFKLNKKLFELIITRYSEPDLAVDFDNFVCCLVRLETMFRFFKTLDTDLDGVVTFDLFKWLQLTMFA
Outline: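 Porcine erythrocyte µ-calpain (1 µg) in 50 mM Tris-HCl pH 7.4, 50 mM NaCl, 10 mM DTT, 1 mM EDTA, 1 mM EGTA, 5 mM CaCl2, with 0.2 mM or 1.0 mM Suc-Leu-Tyr-AMC and varying inhibitor in DMSO (2% total). Ki from Dixon plots of initial velocity (1/v vs inhibitor concentration), r above 0.95; no correction for slow binding or autolysis; mean of triplicates.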

B16-F1 = experiment: Antiproliferative activity against mouse B16-F1 cells assessed as inhibition of cell growth after 48 hrs by sulforhodamine B colorimetric assay; format: functional; details: B16-F1, 48 h
Outline: (§1)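 Melanoma cells in DMEM with 5% FBS, 1% penicillin/streptomycin, 0.05% insulin; 5000 cells/well in U-bottom wells. After 12 h medium changed and compound added at 8 concentrations for 48 h; Taxol positive control, cells plus medium as negative control. Fixed with 10% TCA, stained with 0.4% SRB in 1% acetic acid 30 min RT, dye released with 10 mM Tris base, A490. Triplicate, ±SEM.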

PC-3 = experiment: Antiproliferative activity against human PC3 cells assessed as inhibition of cell growth after 72 hrs by MTT assay; format: functional; details: PC-3, 72 h
Outline: (§2)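 Cells seeded at 2,000–15,000/well, exposed to drug for 72 h at 37 °C, 5% CO2; untreated wells as negative control. MTT (5 mg/mL) added for the final 2–4 h; plates spun, formazan dissolved in DMSO, A595. Percent survival vs concentration fitted by nonlinear regression for IC50. Triplicate. PC3 grown in RPMI-1640, DU145 in EMEM, each with 10% FBS; DU145 tested at 1 and 2 µM.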

A-375 = experiment: Antiproliferative activity against human A375 cells assessed as inhibition of cell growth after 48 hrs by sulforhodamine B colorimetric assay; format: functional; details: A-375, 48 h; outline: as §1
DU-145 [2] = experiment: Antiproliferative activity against human DU145 cells assessed as inhibition of cell growth at 1 to 2 uM after 72 hrs by MTT assay; format: functional, cell-based; outline: as §2
DU-145 [3] = experiment: Antiinvasive activity against human DU145 cells assessed as inhibition of cell invasion at 2 uM after 48 hrs by matrigel cell invasion assay; format: functional; details: DU-145, 48 h
Outline: (§3)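 DU-145 cells (20,000) seeded in serum-free medium with 1% BSA in upper chamber, 37 °C for 24 h; lower chamber 10% FBS as chemoattractant. Upper medium then replaced with serum-free medium with or without compound at 1.0, 1.5 or 2.0 µM. After 48 h, non-invading cells swabbed off; invading cells fixed, stained, counted. Triplicate; expressed as percentage of untreated cells.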

DU-145 [4] = experiment: Antiinvasive activity against human DU145 cells assessed as inhibition of cell invasion after 48 hrs by matrigel cell invasion assay; format: functional, cell-based; outline: as §3

Structure (SMILES) | Ki [1] | GI50 (B16-F1) | GI50 (PC-3) | GI50 (A-375) | Activity (DU-145 [2]) | inhibition at 2 µM (DU-145 [3]) | inhibition (DU-145 [4])
CC(C)[C@H](NC(=O)OCc1ccccc1)C(=O)N[C@H](C=O)Cc1ccccc1 (Cbz-Val-Phe-aldehyde) | 0.01 µM | – | – | – | – | – | –
CC(C)C[C@H](NC(=O)[C@@H](NS(=O)(=O)c1ccc(/C=C/c2ccccc2)cc1)C(C)C)C(=O)C(N)=O | 0.009 µM | 17.2 µM | 6.02 µM | 16 µM | – | – | –
CC(=O)O[C@H]1C(=O)[C@@]2(C)[C@H]([C@H](OC(=O)c3ccccc3)[C@]3(O)C[C@H](OC(=O)[C@H](O)[C@@H](NC(=O)c4ccccc4)c4ccccc4)C(C)=C1C3(C)C)[C@]1(OC(C)=O)CO[C@@H]1C[C@@H]2O [PACLITAXEL] | – | 0.02 µM | 0.03 µM | 0.01 µM | – | – | –
CC(C)C[C@@H](C=O)NC(=O)[C@@H]1CCCN1S(=O)(=O)c1ccc(/N=N/c2ccccc2)cc1 | 0.273 µM | 13.6 µM | 5.6 µM | 4.1 µM | – | – | –
CC(C)C[C@@H](C=O)NC(=O)[C@@H](NS(=O)(=O)c1ccc(/C=C/c2ccccc2)cc1)C(C)C | 0.014 µM | 10.3 µM | 23 µM | 9.4 µM | – | – | –
CC(C)C[C@H](NC(=O)[C@@H](NS(=O)(=O)c1ccc(/N=N/c2ccccc2)cc1)C(C)C)C(=O)C(N)=O | 0.016 µM | 18.7 µM | 24.1 µM | 22.2 µM | inactive | 80% | Dose-dependent effect
CC(C)C[C@@H](C=O)NC(=O)[C@@H](NS(=O)(=O)c1ccc(/N=N/c2ccccc2)cc1)C(C)C | 0.018 µM | 13.7 µM | 27.3 µM | 12.9 µM | – | – | –
